Screening data from PubChem.
An excerpt weighted towards active compounds, which were near 1.8% of everything screened.
ARNT-TACC3 inh = disruptors of ARNT/TACC3 protein interaction, primary screen, biochemical, AlphaScreen, single concentration | AID 623870, 2012 | Transforming acidic coiled-coil-containing protein 3 (Homo sapiens), Q9Y6A5 | AlphaScreen His-ARNT PAS-B/GST-TACC3 binding, luminescence; TACC3 fragment carries E629A point mutation | inhibition, % at 9.99 µM | 0.66% of 390,000 active;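 active = mean inhibition of replicates at least 50% and at least half of replicates each reaching 50%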;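 note: 0% = complete ARNT plus TACC3 wells and 100% = ARNT alone without TACC3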
Tn7 DDE FP = inhibitors of Tn7 peptide binding to fibrin DD(E), primary screen, biochemical, fluorescence polarization, human fibrin, Tn7 probe; Fibrinogen beta chain (Homo sapiens), P02675; 0.13% of 370,000 active; inhibition, % at 8.3 µM; AID 720508, 2013; FP displacement of FITC-Tn7 peptide from fibrin DD(E); 0% = median of compound wells per plate;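 active = inhibition above the mean of compounds falling within the control limits plus 3 SD of them, cut at about 14% in these data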;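 note: 0% = plate median of compound wells and 100% = 10 µM Aha-Tn7 peptide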
Target sequence (P02675 whole entry, looked up): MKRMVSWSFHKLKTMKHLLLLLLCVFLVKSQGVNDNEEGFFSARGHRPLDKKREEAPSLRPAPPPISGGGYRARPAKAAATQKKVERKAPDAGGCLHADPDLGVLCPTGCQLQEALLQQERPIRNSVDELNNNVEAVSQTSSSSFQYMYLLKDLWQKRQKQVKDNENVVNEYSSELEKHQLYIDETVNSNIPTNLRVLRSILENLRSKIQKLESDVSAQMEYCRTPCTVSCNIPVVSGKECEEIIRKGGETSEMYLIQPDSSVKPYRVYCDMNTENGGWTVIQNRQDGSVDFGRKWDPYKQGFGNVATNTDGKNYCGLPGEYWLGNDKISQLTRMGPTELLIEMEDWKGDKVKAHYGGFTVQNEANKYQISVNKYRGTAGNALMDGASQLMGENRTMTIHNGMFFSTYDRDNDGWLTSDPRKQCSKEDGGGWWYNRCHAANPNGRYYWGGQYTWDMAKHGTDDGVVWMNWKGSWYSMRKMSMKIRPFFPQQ
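Test system – human fibrin DD(E) · Times – 10 min preincubation, 3 h with tracer, room temperature · Detection – fluorescence polarization of the labelled Tn7 tracer · Measure – percent inhibition normalized to high-control wells · Benchmarks – high control wells with 10 µM unlabelled Aha-Tn7 peptide (full inhibition) · Repeats – singlicate testing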
CAL PDZ FP-1 = CAL PDZ peptide-binding inhibitors, primary screen, biochemical, fluorescence polarization, Cer-tagged CAL PDZ, HTS | inhibition, % at 20 µM | 0.02% of 330,000 active | Golgi-associated PDZ and coiled-coil motif-containing protein (Homo sapiens), Q9HD26 | purified CAL PDZ, TMR-peptide fluorescence polarization, 1 h | AID 504414, 2011;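 active = highest replicate inhibition of at least 40%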;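 note: plate controls were DMSO neutral control wells for no effect and unlabeled competitor peptide control wells for full effect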
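material = purified tagged CAL PDZ domain construct (CerCALP) | compound dosing = 20 µM, one dose | times = 1 h at RT | measured by = fluorescence polarization from S- and P-plane intensities, G-factor corrected | read-out = inhibition from polarization loss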
CAL PDZ FP-2 = untagged CAL PDZ binding inhibitors, primary screen, biochemical, fluorescence polarization, HTS; Golgi-associated PDZ and coiled-coil motif-containing protein (Homo sapiens), Q9HD26; purified CAL PDZ, TMR-peptide fluorescence polarization, 1 h; inhibition, % at 24.9 µM; 0.92% of 300,000 active; AID 602252, 2012;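 active = mean inhibition of at least 30% with at least half of replicates also reaching 30%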;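 note: 0% = DMSO neutral control and 100% = excess unlabeled competitor peptide PRC23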
GRK2 inh = compounds blocking aptamer binding on GRK2 – biochemical, human GRK2, bead flow cytometry, HTS, primary screen; Beta-adrenergic receptor kinase 1 (Homo sapiens), P25098; FAM-aptamer displacement from GRK2; inhibition of aptamer binding, % at 10 µM; 0.59% of 330,000 active; AID 488847, 2010;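 active = inhibition of aptamer binding above 40%, roughly 3 SD of noise, on plates passing a quality check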;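 note: median bead fluorescence of bound FAM aptamer so fluorescent compounds give negative values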
Tn6 DDE FP = inhibitors of Tn6 peptide binding to fibrin DD(E), primary screen, biochemical, fluorescence polarization, human fibrin, Tn6 probe; inhibition, % at 8.3 µM; Fibrinogen beta chain (Homo sapiens), P02675; 0.21% of 370,000 active; Fibrin DD(E) TRITC-Tn6 fluorescence polarization displacement;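 active = inhibition above a per-campaign cutoff: mean of compounds within control limits plus 3 SD, cut at about 15% in these data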;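 note: 0% = median of all compound wells on the plate and 100% = blocking peptide control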
Numbers without * were called inactive; / = not tested or not shown.

SMILES | ARNT-TACC3 inh | Tn7 DDE FP | CAL PDZ FP-1 | CAL PDZ FP-2 | GRK2 inh | Tn6 DDE FP
Cn1c(=O)c2c(nc(N/N=C/c3cccs3)n2C)n(C)c1=O | 4.8 | 6.8 | -0.3 | / | 0.0 | -4.2
C[C@@H]1CN([C@@H](C)CO)C(=O)Cc2cc(NS(=O)(=O)c3cccs3)ccc2O[C@@H]1CN(C)Cc1ccc(C(F)(F)F)cc1 | -16.6 | / | / | / | / | /
Cc1nc(C)c(CC(=O)N/N=C/c2ccc(O)cc2)c(=O)[nH]1 | -34.2 | -2.5 | 0.3 | 55.6* | 2.0 | 14.5
O=C(C[C@@H]1CC[C@H](NS(=O)(=O)c2ccccc2)[C@@H](CO)O1)NCc1ccncn1 | -7.1 | / | / | / | / | /
CCOC1=CC(=O)N(Cc2ccccc2)C1 | 4.5 | -3.2 | 0.3 | 69.2* | 2.0 | 10.7
O=[N+]([O-])c1ccc(N2CCOCC2)cc1SCc1ccco1 | -2.5 | 8.6 | -2.1 | -1.9 | 1.0 | 4.7
NS(=O)(=O)c1ccc(N/C=C\C(=O)c2ccc3ccccc3c2)cc1 | / | -8.9 | -1.0 | 4.1 | 49.0* | 1.8
COc1cc(N/N=C/c2ccccc2O)ncn1 | 62.9* | -7.7 | -5.1 | / | 6.0 | -1.4
O=C(NC(=S)NC1CCCCC1)c1ccc(F)cc1 | 4.5 | 5.9 | -1.0 | 44.0* | 6.0 | -3.0
CC(C)(C)C1=Nn2c(nnc2-c2ccccc2F)SC1 | -9.8 | / | -1.4 | / | 1.0 | /
CNC(=S)N1CCC(c2nc3ccccc3s2)CC1 | 13.2 | -0.5 | -0.8 | / | 2.0 | -5.9
CCN1CCCc2cc(CN(CCN3CCOCC3)C(=S)Nc3ccccc3C)ccc21 | -2.3 | -7.3 | 0.4 | 16.9 | 1.0 | -1.4
Cc1ccc(C)c(S(=O)(=O)N2CCC(c3nc4c(nnn4Cc4ccc5c(c4)OCCO5)c(=O)[nH]3)CC2)c1 | 1.2 | 1.5 | -3.2 | -4.9 | 2.0 | 5.0
C[C@@H]1CCCCO[C@@H](CN(C)Cc2ccc(C(=O)O)cc2)[C@H](C)CN([C@H](C)CO)C(=O)c2cc(NC(=O)Nc3ccccc3)ccc2O1 | -12.8 | / | / | / | / | /
CN(CCCC1CCCC1)C(=O)CC1C(=O)NCCN1Cc1ccc(F)cc1 (stereo not given) | 4.2 | -7.5 | -2.0 | 40.8* | 4.0 | -7.9
CC(=O)c1cccc(NC(=O)N2CCCCCC2)c1 | -2.4 | -8.1 | -1.9 | -1.5 | 20.0 | 4.8
CCOc1c(C)cc(S(=O)(=O)NCc2ccccn2)c(C)c1C | -2.4 | 4.7 | / | 66.7* | 0.0 | 10.5
CO[C@@H](CN(C)S(=O)(=O)c1cn(C)cn1)[C@@H](C)CN(C(=O)Nc1ccc(C(F)(F)F)cc1)[C@@H](C)CO | 1.0 | / | / | / | / | /
Cc1ccc(-n2c(=O)[nH]c3cc(C(=O)NC4CCN(Cc5ccccc5)CC4)ccc3c2=O)cc1 | -5.2 | -1.1 | -0.5 | 38.0* | 0.0 | -1.6
C[C@@H](NC(=O)C[C@H]1C[C@H]2c3cc(NC(=O)CC4CC4)ccc3O[C@H]2[C@H](CO)O1)c1ccccc1 | -11.0 | / | / | / | / | /
Cc1ccc(/C=N/Nc2cc(C)nc(NCc3ccccc3)n2)cc1 | 23.2 | -1.2 | -0.9 | -5.3 | 0.0 | -5.1
O=C(Nc1ccc(Cl)cc1)N1CCN(c2ccc3nnc(-c4ccc(F)cc4)n3n2)CC1 | -6.8 | -2.6 | -5.5 | / | 0.0 | -4.4
COc1ccc(NC(C)=O)cc1NC(=O)C1CCCN1C(=O)c1cccs1 (stereo not given) | -2.2 | 4.8 | -0.6 | 48.1* | / | -4.9
O=C(NC1CCCCC1)c1ccc([N+](=O)[O-])cc1 | -3.8 | -1.6 | 0.0 | 92.4* | / | -2.9
COc1ccc(NC(=O)Nc2ccc3c(c2)C(=O)N([C@H](C)CO)C[C@H](C)[C@H](CN(C)C)OCCCC[C@@H](C)O3)cc1 | -3.5 | -3.8 | / | / | / | -1.5
SMILES | ARNT-TACC3 inh | Tn7 DDE FP | CAL PDZ FP-1 | CAL PDZ FP-2 | GRK2 inh | Tn6 DDE FP
CCNc1nc(NCC)nc(C(=O)OCCO)n1 | 49.4* | 2.0 | -1.3 | / | 0.0 | 7.2
CCCCCCC(=O)NC1CCCCN(Cc2cccc(Cl)c2)C1=O (stereo not given) | / | -2.2 | / | / | / | -3.0
O=C(CSc1nc(-c2ccccc2)cc(C(F)(F)F)n1)N1CCOCC1 | -23.8 | 6.8 | -1.5 | 96.3* | 1.0 | 1.7
Cc1nnc(SCC(=O)N2CCCC(C(=O)c3ccc(Cl)cc3)C2)o1 (stereo not given) | -3.9 | 5.9 | / | 38.5* | 0.0 | 4.4
O=C(CNC(=S)N(Cc1ccccc1)Cc1cccnc1)NCc1ccccc1 | -1.3 | 1.4 | -2.6 | -2.3 | 7.0 | 10.3
OC(CNCC1CCCO1)Cn1c2ccccc2c2ccccc21 (stereo not given) | 3.3 | 2.0 | -0.7 | -48.7 | 0.0 | -1.9
O=C(/C=C/c1ccccc1)NC(=S)NNC(=O)c1ccco1 | 51.7* | 4.2 | -1.5 | -1.8 | 0.0 | 8.2
O=C/C=C/c1coc2ccc3ccccc3c2c1=O | / | -9.5 | / | / | 0.0 | 2.4
Nc1cccc(CP(=O)(c2ccccc2)c2ccccc2)c1 | -64.4 | -2.1 | -0.4 | -4.0 | 0.0 | -7.0
O=C(O)C1=CC(=C(c2ccc(O)c(C(=O)O)c2)c2ccc(O)c(C(=O)O)c2)C=CC1=O | / | / | / | / | 99.0* | /
Cc1ccc2c(c1C)NC(C(=O)O)C1CC=CC21 (stereo not given) | -1.2 | / | 0.3 | -4.8 | 47.0* | /
COc1ccc(NC(=O)Nc2ccc3c(c2)C(=O)N([C@H](C)CO)C[C@@H](C)[C@H](CN(C)S(=O)(=O)c2cn(C)cn2)OCCCC[C@H](C)O3)cc1 | -0.8 | / | / | / | / | /
CC=Cc1ccc2n(c1=O)C[C@@H]1[C@@H](CO)[C@H](C(=O)NCc3ccccn3)N(CC3CC3)[C@H]21 (mixture of isomers) | 12.1 | / | / | / | / | /
COc1cc([N+](=O)[O-])ccc1NC(=O)/C=C/C(=O)O | -1.7 | 0.1 | -0.1 | 71.4* | 0.0 | -0.3
N#Cc1c(NC(=O)C2CC(Cl)=CCC2C(=O)O)sc2c1CCCC2 (stereo not given) | -6.1 | 4.6 | -1.4 | -3.4 | 4.0 | -8.3
CCCC(=O)Nc1ccc2oc(-c3cncc(Br)c3)nc2c1 | -0.3 | -0.6 | -0.7 | 10.4 | 0.0 | 3.8
C[C@@H]1CN([C@H](C)CO)S(=O)(=O)c2ccc(C#CC3(O)CCCC3)cc2O[C@@H]1CN(C)C(=O)c1ccncc1 | -0.7 | / | / | / | / | /
